Values after ≈ are worked out from the molar mass of the structure shown. “Also recorded” adds a separate entry of the source.
Key:
[1] = system: SK-MEL, KB, BT-549, SK-OV-3, VERO and LLC-PK1 cells; test: cytotoxicity, neutral red uptake assay; type: cell-based, mammalian; details: highest test concentration 4760 ng/mL
Summary of the method: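 Cells seeded at 25 000/well and allowed 24 h to reach confluence. Test compound was then added and incubated 48 h. Viable cells were counted by a modified neutral red uptake method. The panel was four human cancer lines and two noncancerous mammalian kidney lines. Doxorubicin served as positive control and DMSO as negative control.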

[2] = system: M. intracellulare (ATCC23068); test: in vitro antibacterial activity, modified alamarBlue procedure; type: cell-based, Mycobacterium intracellulare; details: Mycobacterium intracellulare; for IC50: ATCC23068, read-out: IC50 (concentration that affords 50% growth inhibition), M. intracellulare; for MBC: ATCC23068, read-out: MBC (minimum bactericidal concentration), M. intracellulare; for MIC: ATCC23068, read-out: MIC, M. intracellulare
Summary of the method: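 Modified alamarBlue microplate method. Test compound serially diluted in 20% DMSO/saline, duplicate wells, up to 20 μg/mL. Inoculum 2.0 × 10^6 CFU/mL in Middlebrook 7H9 with OADC, pH 7.3, containing 5% alamarBlue. Incubated 70–74 h at 37 °C, 10% CO2; fluorescence 544ex/590em read before and after. MIC: no blue-to-pink change. MBC by subculturing blue wells on agar. Ciprofloxacin control.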

A. fumigatus ATCC 90906 = test: in vitro antifungal activity; type: cell-based, Aspergillus fumigatus; details: Aspergillus fumigatus; for IC50: ATCC90906, read-out: A. fumigatus IC50; for MFC: ATCC90906, read-out: A. fumigatus MFC; for MIC: ATCC90906, read-out: A. fumigatus MIC
Summary of the method: (§1)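 Modified NCCLS broth method in Sabouraud dextrose. Inoculum set by OD630 to 1.5 × 10^3 CFU/mL. Test compound serially diluted in 20% DMSO/saline, duplicate wells, up to 20 μg/mL. Incubated 70–74 h at 35 °C; 530 nm read before and after. IC50 is 50% growth inhibition; MIC is no detectable growth. MFC from clear wells subcultured on agar. Amphotericin B control.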

P. falciparum (W2) = test: in vitro antimalarial activity, plasmodial LDH; type: cell-based, Plasmodium falciparum; details: for IC50: Plasmodium falciparum, W2, 72 h, read-out: P. falciparum (W2) IC50, CQ-resistant W2 strain, 72 h
Summary of the method: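 P. falciparum-infected erythrocytes (2% parasitemia, 2% hematocrit) in RPMI 1640 with 10% human serum and 60 μg/mL amikacin. Exposed to test compound dilutions for 72 h at 37 °C under 90% N2/5% O2/5% CO2. LDH measured with Malstat reagent (30 min, room temperature), then NBT/PES for 1 h in the dark, stopped with 5% acetic acid, read at 650 nm. IC50 from dose-response curves.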

C. albicans ATCC90028 = test: in vitro antifungal activity; type: cell-based, Candida albicans; details: Candida albicans; for IC50: ATCC90028, read-out: C. albicans IC50; for MFC: ATCC90028, read-out: C. albicans MFC; for MIC: ATCC90028, read-out: C. albicans MIC
Summary of the method: as §1

SA (ATCC29213) = test: in vitro antibacterial activity; type: cell-based; details: Staphylococcus aureus; for IC50: ATCC29213, read-out: IC50 (concentration that affords 50% growth inhibition), SA; for MBC: ATCC29213, read-out: MBC (minimum bactericidal concentration), SA; for MIC: ATCC29213, read-out: MIC, SA
Summary of the method: (§2)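 Test compound serially diluted in 20% DMSO/saline and plated in duplicate, up to 20 μg/mL. Inoculum in cation-adjusted Mueller–Hinton broth, pH 7.3, set by OD630 to 5 × 10^5 CFU/mL. Incubated 16–20 h at 35 °C; 530 nm read before and after. IC50 is 50% growth inhibition; MIC is no detectable growth. MBC from clear wells subcultured on agar. Ciprofloxacin control.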

[3] = system: L. donovani promastigotes; test: in vitro antileishmanial activity, alamarBlue assay; type: cell-based, Leishmania donovani; details: Leishmania donovani, 48 h; for IC50: read-out: L. donovani IC50, promastigotes, 48 h; for IC90: read-out: L. donovani IC90, promastigotes, 48 h
[4] = system: P. berghei (sensitive strain); test: blood-schizontocidal activity against P. berghei infection in mice; type: in vivo, Plasmodium berghei; details: Swiss mice
Summary of the method: (§3)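 Swiss mice of either sex (about 15–20 g, same age), six per group, inoculated intraperitoneally on day 0 with 1 × 10^7 infected erythrocytes from a donor mouse. Oral test compound at 100, 50, 25 or 10 mg/kg, CQ diphosphate (10 mg/kg/day × 4) or vehicle started 4 h later, on D0 to D+3. Giemsa tail-blood smears on D+4 and D+7. Curative: parasites eliminated, no relapse, all mice surviving to D+60.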

[5] = system: multidrug-resistant P. yoelii nigeriensis; test: blood-schizontocidal activity against P. yoelii nigeriensis infection in mice; type: in vivo, Plasmodium yoelii nigeriensis; details: Swiss mice
Summary of the method: as §3

MRSA (ATCC33591) = test: in vitro antibacterial activity; type: cell-based, methicillin-resistant Staphylococcus aureus; details: Staphylococcus aureus, ATCC33591|MRSA, read-out: MIC, MRSA
Summary of the method: as §2

C. neoformans ATCC90113 = test: in vitro antifungal activity; type: cell-based, Cryptococcus neoformans; details: Cryptococcus neoformans; for IC50: ATCC90113, read-out: C. neoformans IC50; for MFC: ATCC90113, read-out: C. neoformans MFC; for MIC: ATCC90113, read-out: C. neoformans MIC
Summary of the method: as §1

P. falciparum (D6) = test: in vitro antimalarial activity, plasmodial LDH; type: cell-based, Plasmodium falciparum; details: Plasmodium falciparum, D6, 72 h, read-out: P. falciparum (D6) IC50

Compound | cytotoxicity CTX [1] | IC50 [2] | MBC [2] | MIC [2] | IC50 (A. fumigatus ATCC 90906) | MFC (A. fumigatus ATCC 90906) | MIC (A. fumigatus ATCC 90906) | IC50 (P. falciparum (W2)) | IC50 (C. albicans ATCC90028) | MFC (C. albicans ATCC90028) | MIC (C. albicans ATCC90028) | IC50 (SA (ATCC29213)) | MBC (SA (ATCC29213)) | MIC (SA (ATCC29213)) | IC50 [3] | IC90 [3] | P. berghei blood-schizontocidal activity (mice cured/treated) ([4]; 10 mg/kg/day × 4, oral) | P. berghei blood-schizontocidal activity (mice cured/treated) ([4]; 25 mg/kg/day × 4, oral) | P. berghei blood-schizontocidal activity (mice cured/treated) ([4]; 50 mg/kg/day × 4, oral) | P. berghei blood-schizontocidal activity (mice cured/treated) ([4]; 100 mg/kg/day × 4, oral) | also measured
CCCCCOc1c(OC)cc(NC(C)CCCN)c2nc(C(C)(C)C)ccc12 (stereo not drawn) [compound 46, N^4-(2-tert-Butyl-6-methoxy-5-(pentyloxy)quinolin-8-yl)pentane-1,4-diamine] | NC (NC, not cytotoxic up to 4760 ng/mL (4.76 μg/mL)) | > 20 µg/mL | > 20 µg/mL | > 20 µg/mL | > 20 µg/mL | > 20 µg/mL | > 20 µg/mL | 0.022 µg/mL (≈ 0.0548 µM) | > 20 µg/mL | > 20 µg/mL | > 20 µg/mL | 9.04 µg/mL (≈ 22.5 µM) | > 20 µg/mL | > 20 µg/mL | 32 µg/mL (≈ 79.7 µM) | > 40 µg/mL | active (4/6) | curative (6/6) | curative (6/6) | curative (6/6) | P. yoelii nigeriensis blood-schizontocidal activity (mice cured/treated) ([5]; 25 mg/kg/day × 4, oral): active (4/6); P. yoelii nigeriensis blood-schizontocidal activity (mice cured/treated) ([5]; 50 mg/kg/day × 4, oral): curative (6/6); P. yoelii nigeriensis blood-schizontocidal activity (mice cured/treated) ([5]; 100 mg/kg/day × 4, oral): cured 100% mice; also recorded: curative (6/6); MIC (MRSA (ATCC33591)): > 20 µg/mL; IC50 (C. neoformans ATCC90113): > 20 µg/mL; MFC (C. neoformans ATCC90113): > 20 µg/mL; MIC (C. neoformans ATCC90113): > 20 µg/mL; IC50 (P. falciparum (D6)): 0.02 µg/mL (≈ 0.0498 µM)
CCCCCCOc1c(OC)cc(NC(C)CCCN)c2nc(C(C)(C)C)ccc12 (stereo not drawn) [compound 47, N^4-(2-tert-Butyl-5-(hexyloxy)-6-methoxyquinolin-8-yl)pentane-1,4-diamine] | NC (NC, not cytotoxic up to 4760 ng/mL (4.76 μg/mL)) | 6.3 µg/mL (≈ 15.2 µM) | 10 µg/mL (≈ 24.1 µM) | 10 µg/mL (≈ 24.1 µM) | > 20 µg/mL | > 20 µg/mL | > 20 µg/mL | 0.042 µg/mL (≈ 0.101 µM) | 15.4 µg/mL (≈ 37.2 µM) | 20 µg/mL (≈ 48.1 µM) | 20 µg/mL (≈ 48.1 µM) | 2.77 µg/mL (≈ 6.66 µM) | 5 µg/mL (≈ 12 µM) | 5 µg/mL (≈ 12 µM) | 4.6 µg/mL (≈ 11.1 µM) | > 40 µg/mL | active (5/6) | curative (6/6) | curative (6/6) | curative (6/6) | P. falciparum (W2) IC50 (P. falciparum (W2); CQ-resistant W2 strain, 72 h): 0.04 µg/mL; P. yoelii nigeriensis blood-schizontocidal activity (mice cured/treated) ([5]; 25 mg/kg/day × 4, oral): inactive (0/6); P. yoelii nigeriensis blood-schizontocidal activity (mice cured/treated) ([5]; 50 mg/kg/day × 4, oral): cured 100% mice; also recorded: curative (6/6); P. yoelii nigeriensis blood-schizontocidal activity (mice cured/treated) ([5]; 100 mg/kg/day × 4, oral): curative (6/6); MIC (MRSA (ATCC33591)): 5 µg/mL (≈ 12 µM); IC50 (C. neoformans ATCC90113): 2.97 µg/mL (≈ 7.15 µM); MFC (C. neoformans ATCC90113): 5 µg/mL (≈ 12 µM); MIC (C. neoformans ATCC90113): 5 µg/mL (≈ 12 µM); IC50 (P. falciparum (D6)): 0.042 µg/mL (≈ 0.101 µM)
